High-throughput results: PubChem, SRMLSC
Lung fibro prol: blocks proliferation of human lung fibroblasts; LL 47 human lung fibroblast viability, ATP luminescence; active compounds read low; viability, % at 10 µM; 85,000 compounds, 1.1% hits; AID 719;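 active = viability at or below 50% in the single dose screen; inactive = viability above 50%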;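 also: compound exposure lasted 72 h before the ATP readout; 100% = median luminescence of untreated cell-only wells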
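Times – overnight cell rest, 72 h compound treatment at 37 °C · Test system – human lung fibroblast line LL 47, low passage · Amount – 1,150 cells in each well · Controls – cell-only wells, no compound · Doses – 0.1% DMSO in all compound wells · Measured by – CellTiter-Glo luminescence · Buffer or medium – IMEM plus 15% FBS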
HCT116 bCat-KO: beta-catenin-lacking colon tumor cell growth suppression; HCT116 beta-catenin knockout viability, CellTiter-Glo, 60 h; active compounds read low; viability, % at 10 µM; 140,000 compounds, 1.5% hits; AID 818;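 active = viability at or under a set limit, the compound median less 4 SD, cut at about 6% in these data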;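 also: 0% = Hyamine 1622 control at 20 µM and 100% = untreated cell control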
PTEN del growth: PTEN-deleted cell growth suppression; HCT116 PTEN-null viability, CellTiter-Glo, 60 h; active compounds read low; viability, % at 10 µM; 140,000 compounds, 1.2% hits;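 active = viability at or below a set limit, 4 SD under the median of all tested compounds, cut at about 3.7% in these data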;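 also: PTEN knockout HCT116 line with beta catenin targeted HCT116 as companion control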
H69AR growth 86K: growth inhibitors of human H69AR lung tumor cells | H69AR lung tumor viability, ATP luminescence, 72 h; active compounds read low | viability, % at 10 µM | 85,000 compounds, 6% hits | AID 598;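 active = viability at or below 40%; inactive = viability above 40%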;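 also: multidrug resistant small cell line overexpressing MRP-1 efflux transporter; 100% = mean luminescence of untreated control wells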
HUVEC inhibit: inhibitors of human endothelial cell proliferation. 86,000 compounds, 1.1% hits. AID 648. HUVEC proliferation, CellTiter-Glo luminescence, 72 h; active compounds read low. viability, % at 10 µM (by protocol);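 active = viability at or below 30%; inactive = viability above 30%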;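 also: 100% = median luminescence of DMSO-only cell control wells on each plate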
Starred values were filed as active, the others as inactive; · = not tested or not shown. The sample as a whole holds a higher share of hits than the screen did.

SMILES	Lung fibro prol	HCT116 bCat-KO	PTEN del growth	H69AR growth 86K	HUVEC inhibit
COc1cc(OC)nc(-n2ncc(Br)c(Br)c2=O)n1	·	1.6*	1.4*	·	·
Cc1nc([N+](=O)[O-])c(Br)n1CC(=O)c1ccc2ccccc2c1	56.4	24.3	26.3	0.4*	42.0
COc1ccc(-n2ncc3c(N4CCCCC4)ncnc32)cc1	81.9	75.5	75.5	38.9*	65.9
O=[N+]([O-])c1ccc(Oc2ccc(F)cc2)c2ccncc12	72.5	65.0	67.8	24.2*	53.8
CCOC(=O)/C(=C\c1cccnc1)C(=O)c1cc(C(C)=O)c(Nc2ccccc2)s1	19.1*	2.2*	2.2*	1.8*	4.1*
Cc1ccccc1-n1c(SCC(=O)c2cc(C)n(C)c2C)nnc1-c1cccnc1	99.3	99.2	109.4	38.5*	110.2
CNC(=O)CSc1nnc(SCCC(=O)O)s1	·	97.3	102.4	·	·
COc1ccc(N(C)S(=O)(=O)c2cccc3cccnc23)c(OC)c1	75.2	22.0	25.0	16.7*	58.9
C=CCn1c(SCC(=O)c2c(N)n(C)c(=O)n(C)c2=O)nc2sc(C)c(C)c2c1=O	·	98.6	94.0	·	·
CCOC(=O)C1=C(Cc2ccc(C)cc2)C(=O)c2ccccc2C1=O	72.8	80.1	77.6	2.0*	17.5*
CS(=O)(=O)N1CCC(C(=O)N2CCC(Cc3ccccc3)CC2)CC1	111.4	94.7	89.3	79.4	102.9
O=Cc1c(N2CCCCCC2)nc2ccccn2c1=O	93.6	90.9	91.2	101.9	93.3
Cc1ccc(NC(=O)Nc2nnc(CSCCOc3ccc(Cl)cc3)s2)cc1	·	81.0	97.6	·	·
CCn1c(SCc2ccc(C#N)cc2)nnc1-c1ccc(S(=O)(=O)N2CCCCC2)cc1	86.5	74.8	66.4	33.7*	75.4
COc1ccccc1NC(=O)N1CCC(c2nc3cc(C)c(C)cc3[nH]2)CC1	48.3*	15.7	14.3	26.7*	36.9
CS(=O)(=O)N1CCC(C(=O)Nc2ccc3c(c2)OCCO3)CC1	97.7	100.1	105.7	92.7	97.8
O=C(/C=C/c1cccc([N+](=O)[O-])c1)c1cccs1	·	2.2*	1.5*	·	·
Cc1cc2nc(C)n(CCCN)c2cc1C	72.5	60.3	69.8	13.1*	93.1
CC(=O)c1c(C(C)=O)c(C)n(Cc2ccccc2)c1C	95.6	81.9	87.1	97.3	99.0
CCC(C)(C)C1CCc2c(sc(NC(=O)c3cccs3)c2C(N)=O)C1 (configuration not stated)	88.3	89.8	87.3	80.6	93.5
CCc1nc(Sc2nnnn2-c2ccccc2)c2c3c(sc2n1)CCCC3	·	4.9*	3.1*	·	·
COc1ccc(C(=O)c2ccc(N(C)C)cc2)c(OC)c1	·	9.0	9.3	·	·
[O-][n+]1onc2c1CCc1nnc(-c3ccccc3)cc1-2	89.5	72.5	69.7	35.5*	105.0
O=S(=O)(Nc1cc(Sc2cccc3cccnc23)c(O)c2ccccc12)c1ccc(F)cc1	·	1.3*	1.4*	·	·
CCCc1cc(=O)[nH]c(-n2[nH]c3c(c2=O)CCCC3)n1	·	4.7*	9.8	·	·
SMILES	Lung fibro prol	HCT116 bCat-KO	PTEN del growth	H69AR growth 86K	HUVEC inhibit
O=S(=O)(/N=C(/Nc1ccc(F)c(F)c1F)c1ccccc1)c1ccccc1	·	91.7	86.6	·	·
Cc1nc(-n2ncc(C#N)c2N)c2c3c(sc2n1)CCC3	96.2	84.0	2.0*	79.9	65.5
N#Cc1cccc(N=Cc2c(O)ccc3ccccc23)c1	·	87.1	90.4	·	·
CCOc1ccc(NC(=O)C(C)Oc2ccccc2C(=O)Nc2cccc(Cl)c2Cl)cc1 (configuration not stated)	·	61.0	51.2	·	·
CCOc1cc(C)c(-c2onc(C(F)(F)F)c2-c2csc(C)n2)c(O)c1	88.2	79.3	58.0	3.9*	38.5
CCOC(=O)c1ccccc1NC(=O)COC	89.1	91.8	98.0	92.1	89.9
CC(C)CCn1c(-c2nonc2N)nc2ccccc21	80.8	52.7	49.8	10.8*	69.6
COCCOC(=O)c1c(NC(=O)CN2CCCc3ccccc32)sc(C(N)=O)c1C	·	88.6	82.6	·	·
CCn1c2ccccc2c2cc(NC(=O)CSc3nnc(-c4ccc(OC)cc4)n3N)ccc21	55.6	35.0	30.0	27.1*	47.7
O=C(NC1CCCCC1)N1CCC(c2nc(-c3ccc(S(=O)(=O)N4CCCC4)cc3)no2)CC1	82.8	62.4	50.3	30.1*	73.1
CCOc1ccccc1N1CCN(C(=O)C2c3ccccc3Oc3ccccc32)CC1	68.1	14.6	13.8	19.3*	56.1
CCN(CC)S(=O)(=O)c1cccc(NC(=O)COC(=O)CCC(=O)c2ccc(F)cc2)c1	·	87.3	91.9	·	·
Cc1ccc(Cl)cc1NC(=O)c1cnn2c1NC(c1ccco1)CC2C(F)(F)F (configuration not stated)	99.1	68.0	69.5	78.2	101.5
O=S(=O)(NC1=NCCC1)c1cccc(NC(=S)NCCc2ccccc2)c1	·	85.5	90.6	·	·
CCc1ccccc1-n1c(SCC(=O)Nc2ccc3c(c2)OCCO3)nc2[nH]ncc2c1=O	74.8	93.4	87.0	39.0*	77.1
CCCCn1nnnc1SCC(=O)Nc1ccc(N(C)C)cc1	105.7	104.7	91.9	68.8	82.8
Cc1cccc(OCC(=O)Nc2cc(C)c(C)cc2O)c1	105.3	89.1	100.2	83.9	89.0
COc1ccc(C)cc1N1C(=N)/C(=C2/Nc3ccccc3S2)C(c2ccccc2)C1=O (configuration not stated)	·	1.6*	1.7*	·	·
CCOc1cc2nc(-c3ccc(OC)c(OC)c3)nc(N3CCOCC3)c2cc1OC	66.1	30.9	29.0	33.0*	6.9*
CCOC(=O)c1c(NC(=O)C2COc3ccccc3O2)sc2c1CC(C)(C)NC2(C)C (configuration not stated)	·	2.3*	0.7*	·	·
CCn1c(SCC(=O)Nc2nc(-c3ccc(C)cc3)cs2)nnc1-c1ccccc1	99.2	49.2	51.2	60.2	100.6
COC(=O)c1ccc2c(=O)n(CC3CCCO3)c(SCC(=O)Nc3ccccc3OC)nc2c1 (configuration not stated)	112.9	77.3	66.3	83.3	85.8
COc1ccccc1NC(=O)N(Cc1ccco1)Cc1cc2cc(C)cc(C)c2[nH]c1=O	105.0	30.7	29.9	18.6*	60.5
CCSC1=C(C#N)C(c2ccc(C)s2)CC(=O)N1 (configuration not stated)	104.0	·	·	80.4	91.2
COC(=O)c1cc(NC(=O)CC2SC(=Nc3ccccc3)N(CCc3c[nH]c4ccccc34)C2=O)cc(C(=O)OC)c1 (configuration not stated)	·	43.1	29.4	·	·
CCOC(=O)c1sc(NC(=O)CCn2nnc3ccccc32)c(C(=O)OCC)c1C	95.4	·	·	36.4*	56.8
O=C(Cc1cccs1)Nc1ccc(Cl)cc1	100.0	88.0	86.6	99.1	99.3
COc1ccc(NCc2ccc([N+](=O)[O-])s2)c(OC)c1	·	29.4	20.8	·	·
O=C(/C=C/NNC(=O)c1ccccc1)c1ccccc1	19.9*	87.0	90.9	87.4	100.9
COc1cccc2sc(N3CCN(c4nc5ccccc5s4)CC3)nc12	73.7	1.8*	2.4*	3.2*	26.4*
